Test results taken from ChEMBL document CHEMBL1142832, “Potent 4-aminopiperidine based antimalarial agents” (Bioorg Med Chem Lett, 2005).

Assays:
[1] = tested on: Plasmodium falciparum; test: Inhibition against multidrug-resistant Plasmodium falciparum infected erythrocytes; type: functional, organism-based
Method in brief: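 Multidrug-resistant P. falciparum Dd2 was grown in human red blood cells and assayed at the late ring stage. Parasite growth was read as [3H]-hypoxanthine incorporation. Each compound was run in duplicate, and the mean IC50 (nM) is reported.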

[2] = tested on: HFF; test: Cytotoxicity of compound was determined in human foreskin fibroblast assay; type: functional
Method in brief: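 Human foreskin fibroblasts were assayed in quadruplicate, and the average toxicity value is reported in nM.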

[3] = tested on: Plasmodium falciparum; test: Inhibitory concentration against chloroquine-sensitive Plasmodium falciparum; type: functional, organism-based
[4] = species on record: Homo sapiens; test: Percent remaining of compound was determined in human S9 liver microsomes at 1 hr; conditions: Liver S9 fraction
[5] = species on record: Mus musculus; test: Percent remaining of compound was determined in mouse S9 liver microsomes at 1 hr; conditions: Liver S9 fraction

SMILES | IC50 [1] [nM] | Cytotoxicity [2] [nM] | IC50 [3] [nM] | level, % of control [4] [%] | level, % of control [5] [%]
CCN(CCCNC1CCN(CC(c2ccccc2)c2ccccc2)CC1)CC(c1ccccc1)c1ccccc1 | 900 | 9900 | – | – | –
CCNCCCNC1CCN(CC(c2ccccc2)c2ccccc2)CC1 | 2500 | 2600 | – | – | –
CCN(CC)CCCNC1CCN(CCc2ccc(-c3ccccc3)cc2)CC1 | 400 | 1200 | – | – | –
CCN(CCCNC1CCN(CC(c2ccccc2)c2ccccc2)CC1)CC1CCCCC1 | 200 | 2200 | – | – | –
c1ccc(C(CN2CCC(NCCCN3CCCC3)CC2)c2ccccc2)cc1 | 200 | 2500 | – | – | –
CCN(CCCNC1CCN(CC(c2ccccc2)c2ccccc2)CC1)CCc1ccc(Cl)cc1 | 200 | 2000 | – | – | –
CCN(CC)CCCNC1CCN(CC2CCCCC2)CC1 | 4300 | 6000 | – | – | –
CCN(CCCNC1CCN(CC(c2ccccc2)c2ccccc2)CC1)CCC1CCCCC1 | 250 | 2100 | – | – | –
CCN(CC)CCCNC1CCN(CCC2CCCCC2)CC1 | 920 | 2900 | – | – | –
CCN(CC)CCCNC1CCN(CC(c2ccccc2)c2ccccc2)CC1 | 900 | 9900 | 30 | – | –
CCN(CC)CCCNC1CCN(CCc2ccc(Cl)cc2)CC1 | 850 | 2700 | – | – | –
c1ccc(Oc2ccc(CNCCCNC3CCN(CC4CCCCC4)CC3)cc2)cc1 | – | – | 30 | – | –
CN(C)CCCNC1CCN(CC(c2ccccc2)c2ccccc2)CC1 | 300 | 1300 | – | – | –
c1ccc(C(CN2CCC(NCCCN3CCCCC3)CC2)c2ccccc2)cc1 | 200 | 1200 | – | – | –
CCN(CCCNC1CCN(CC(c2ccccc2)c2ccccc2)CC1)CCc1ccc(-c2ccccc2)cc1 | 75 | 7600 | – | 45 | 113
